Columns and labels:
[1] = Diuretic activity was evaluated by measuring amount of K+ during 0-6 hr in urine of […] monkey at 1 mg/kg, po; type: ADME, organism-based; parameters: dose 1 mg/kg, route oral; details: simiiformes, in vivo
Outline: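 Male and female cynomolgus monkeys, fasted 16–18 h with water until dosing, six per dose. Compound or vehicle was given by pediatric nasogastric tube, followed at once by a 50 mL/kg water load. Monkeys were kept in metabolism cages without food or water for 6 h. Urine was collected at 0–1, 1–2, 2–4 and 4–6 h, and volume, electrolytes, uric acid and glucose were measured.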

Rattus norvegicus [2] = test: Percent change of arterial blood pressure in spontaneously hypertensive rats at the dose of 10 mg/kg (p.o.) after 24 hr (control BP(mm Hg)=219); type: functional; details: route oral
Rattus norvegicus [3] = test: Diuretic activity was evaluated by measuring amount of Cl- during 0-6 hr in urine of normotensive saline loaded rats at 0.1 mg/kg, po; type: ADME, organism-based; parameters: dose 0.1 mg/kg, route oral; details: in vivo
Outline: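 Male Sprague–Dawley rats (275–375 g), fed and watered ad libitum before testing but not during it, eight per group. Compound in 0.2% methylcellulose/water given orally at 2 mL/kg, immediately followed by a 0.9% saline load equal to 5% of body weight. Rats were kept in individual metabolism cages. Urine was sampled at 2, 6 and 24 h for volume, Na+, K+, Cl−, uric acid and osmolality.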

Diuretic activity [1]: 0.7 m equiv kg-1
Diuretic activity (Rattus norvegicus [3]): 8.1 m equiv kg-1
SMILES: CCOC(=O)COc1ccc(C(=O)c2ccc(O)c(CN)c2)c(Cl)c1Cl.Cl
Change (Rattus norvegicus [2]): -19%

Source: ChEMBL document CHEMBL1122781, “[(Aminomethyl)aryloxy]acetic acid esters. A new class of high-ceiling diuretics. 1. Effects of nitrogen and aromatic nuclear substitution” (J Med Chem, 1984)
